Measured values: PubChem BioAssay AID651999 (Sanford-Burnham Center for Chemical Genomics, 2013)
Out of some 360,000 compounds screened, about 1,400 (0.39%) were called active.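 How the source made its calls: active means pattern-corrected inhibition above about 35%, with an unprinted fluorescence ratio check between 0.5 and 1.5 (limit read from the data, passing the limit was not always enough); inactive means the rest.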 The entries come from a sample that favours actives as a whole.

Target: COP9 signalosome complex subunit 5 (Homo sapiens) (UniProt Q92905)
Experiment: CSN5 deneddylase inhibitors on cullin-RING ligase – biochemical, fluorescence polarization, uHTS, primary screen (AID 651999);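 further: 0% = enzyme with substrate and 100% = substrate without enzyme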
Conditions: Purified CSN, SCF-Nedd8-OG deneddylation, at 12.5 µM, hits give high values
In short: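 Schedule: reaction 90 min, room temperature / Assay system: HEK293T-derived human Csn5 enzyme / Input: Csn5 at 0.24 nM final / Measure: inhibition of Csn5 cleavage, % / Control set: substrate-only high control, full reaction low control / Technique: fluorescence polarization of the substrate / Buffer or medium: Tris/NaCl/DTT buffer, pH 7.5 / Reagent: SCFSkp2-Nedd8OG substrate at 10 nM final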

Chain of COP9 signalosome complex subunit 5 (Homo sapiens) (Q92905 whole entry, looked up, one chain of several): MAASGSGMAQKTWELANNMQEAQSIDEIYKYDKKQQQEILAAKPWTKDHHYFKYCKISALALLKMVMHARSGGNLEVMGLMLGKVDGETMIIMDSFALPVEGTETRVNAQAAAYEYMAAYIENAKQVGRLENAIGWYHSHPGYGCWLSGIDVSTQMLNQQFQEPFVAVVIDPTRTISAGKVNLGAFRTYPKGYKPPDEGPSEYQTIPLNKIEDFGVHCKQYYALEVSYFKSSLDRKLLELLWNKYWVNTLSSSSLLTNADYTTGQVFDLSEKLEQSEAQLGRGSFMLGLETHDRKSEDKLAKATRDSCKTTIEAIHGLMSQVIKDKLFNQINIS

Structure (SMILES) | inhibition
CC1CCN(S(=O)(=O)c2ccc(S(=O)(=O)NCc3ccco3)cc2)CC1 | 0.01% (inactive)
O=C(O)CC/C(=N\NC(=O)c1ccc(F)cc1)c1ccc(Br)cc1 | 51.7% (active)
COc1ccc(CCNC2=CC(=O)CC(C)(C)C2)cc1 | -5.48% (inactive)
Cc1noc(C)c1S(=O)(=O)N(C)C[C@H]1Oc2ccc(NC(=O)C3CCCCC3)cc2C(=O)N([C@H](C)CO)C[C@@H]1C | -5.26% (inactive)
COC1=C/C(=C/c2c(N)n3nc(CC(=O)N4CCOCC4)sc3nc2=O)C=CC1=O | 16.1% (inactive)
O=C(NCCCn1ccnc1)c1cc2c(s1)CCCC2 | 0.16% (inactive)
CCN(/N=C/c1ccc(N(C)C)cc1)c1nc2ccccc2[nH]1 | -1.85% (inactive)
COc1ccc(NC(=O)C2CCC(CNc3c(N4CCCCC4)c(=O)c3=O)CC2)c(OC)c1 (stereo not given) | 1.79% (inactive)
CCOc1ccc(/C=C(/NC(=O)c2ccccc2)C(=O)NCCC(=O)O)cc1 | -10.6% (inactive)
Cc1cccc(NS(=O)(=O)c2cccc(C(=O)NNC(=O)c3ccccc3O)c2)c1 | -6.82% (inactive)
Cn1ccc(=Nc2ccc(NC(=O)c3ccc(N=c4ccn(C)c5ccc([N+](=O)[O-])cc45)cc3)cc2)cc1 | 114% (active)
COc1cccc(/C=N/NC(=O)c2[nH]nc3c2CCc2ccccc2-3)c1O | 67% (active)
COc1cc(/C=N\NC(=O)c2nonc2N)c(OC)cc1Br | 3.66% (inactive)
Cc1ccc(-c2nn(-c3ccccc3)cc2/C=C2\SC(=S)N(CCCCCC(=O)O)C2=O)o1 | 66.1% (active)
Cc1ccc(CSCC2Nc3ccc(C(=O)N4CCN(c5ccc(F)cc5)CC4)cc3NC2=O)cc1 (stereo not given) | 25.2% (inactive)
CCOC(=O)[C@]12CCCC=C1N(CCC1=CCCCC1)C(=O)[C@H](CC(=O)N1CCN(C(=O)c3ccco3)CC1)C2 | -3.01% (inactive)
Cc1cc(O)c(C(=O)/C=C/c2c(F)c(F)c(F)c(F)c2F)c(=O)o1 | 43.9% (active)
CC(C)Cn1c(N)c(C(=O)NCc2cccs2)c2nc3ccccc3nc21 | 36% (active)
Cc1cc(C)c(S(=O)(=O)NCC(c2ccc3c(c2)OCO3)N2CCOCC2)c(C)c1 (stereo not given) | 4.99% (inactive)
CC1=CC(=NNS(=O)(=O)c2ccc([N+](=O)[O-])cc2)CC(C)(C)C1 | 8.55% (inactive)
COc1cc(C=NC2CCCCC2)ccc1O | 4.95% (inactive)
CCN1/C(=C\c2ccc3ccccc3[n+]2CC)Sc2cc(C)ccc21 | 62.2% (active)

Structure (SMILES) | inhibition
O=C(N/N=C/c1ccc(Cl)cc1)c1nc2ccc([N+](=O)[O-])cc2c(=O)[nH]1 | 56.7% (active)
Cc1c(C(=O)NCCN2C(=O)S/C(=C\c3cccs3)C2=O)cccc1[N+](=O)[O-] | -3.22% (inactive)
C#CCOCCOCCOCCNc1nc(N2CCN(C(=O)C(Cc3ccc(O)cc3)n3cc(C(N)CC(C)C)nn3)CC2)nc(N2CCN(C(=O)C(Cc3ccc(O)cc3)n3cc(C(N)C(C)CC)nn3)CC2)n1 (stereo not given) | 0.38% (inactive)
Cc1ccc(Cc2cnc(N)s2)o1 | 36.5% (active)
Cc1cccc(N2C(=O)SC(SC(=Nc3ccccc3)Nc3ccccc3)C2=O)c1 (stereo not given) | -2.12% (inactive)
CCC(=O)Nc1ccc2nn(-c3ccc(F)cc3)nc2c1 | -3.58% (inactive)
CCCC/C(C)=N/NC(=O)NC1CCCCC1 | -3.54% (inactive)
C=CCn1c(SCc2cccc(F)c2)nc2cc(C(=O)N3CCC(C(N)=O)CC3)ccc2c1=O | 0.76% (inactive)
Cc1ccc2nc(-c3ccncc3)cc(C(=O)Nc3ccc(OC(F)F)cc3)c2c1 | 42% (active)
CCC(C)(C)n1nnnc1CN1CCN(c2nc3ccc(C)cc3cc2C#N)CC1 | 1.36% (inactive)
COc1ccc(C2=Nc3ccccc3NC(=O)C2N(C(=O)c2cc3ccccc3[nH]2)c2ccccc2)cc1 (stereo not given) | 1.01% (inactive)
CCn1c(SCC(=O)Nc2ccc(Br)cc2)nc2sc3c(c2c1=O)CCN(C)C3 | 3.55% (inactive)
Cc1cc(C(=O)CCC(=O)NNC(=O)c2ccccc2O)c(C)s1 | 36.4% (active)
Cc1noc(NS(=O)(=O)c2ccc(N3CC(O)=C(c4ccccc4)C3=N)cc2)c1C | 2.49% (inactive)
COc1cc(/C=C2/C(=O)NN(c3cccc(Cl)c3)C2=O)cc(Br)c1O | 44.4% (active)
CC(=O)NS(=O)(=O)c1ccc(NC(=O)/C=C/c2ccccc2Cl)cc1 | 4.02% (inactive)
COc1ccccc1NC(=O)CCSc1nnc(-c2ccc(O)cc2)o1 | -8.49% (inactive)
CCc1nc2ccc(C(=O)N(C)CCN(C)C)cn2c1N(CC)CCOC | -0.82% (inactive)
CC(C)(C)C1C/C(=C/c2ccco2)C(=O)/C(=C/c2ccco2)C1 (stereo not given) | 41.2% (active)
Cc1cc2nc(-c3ccco3)c(Cc3cccc(F)c3)n2c(C)c1Br | 38.5% (active)
N#Cc1c(NC(=O)CCCN2C(=O)c3ccccc3C2=O)oc(-c2ccccc2)c1-c1ccccc1 | -3.56% (inactive)
CC(=O)N1CCN(S(=O)(=O)c2c(F)cc(F)c(Cl)c2F)CC1 | -5.22% (inactive)

Structure (SMILES) | inhibition
CCCNC(=O)C1(C)CCCN(Cc2cccc(C(F)(F)F)c2)C1 (stereo not given) | 1.08% (inactive)
Cc1cccc(N(C)C(=O)CN2C(=O)COc3ccc(S(=O)(=O)N4CCCCCC4)cc32)c1 | -4.61% (inactive)
O=C(CNC(=O)c1ccccc1F)c1ccc(Br)cc1 | 3.53% (inactive)
Cc1cccc(N2CCN(C(=O)/C=C/c3ccco3)CC2)c1C | -6.8% (inactive)
Cc1c(CNCCc2ccccc2)c(C(=O)O)c(C)n1-c1ccccc1 | -2.52% (inactive)
CCC(CC)C(=O)Nc1cccc(C(=O)N2CCCC2)c1 | 2.19% (inactive)
O=C(NCc1ccccc1)C1=C[C@@H](c2ccc(C(F)(F)F)cc2)C[C@@H](OCc2ccc(CO)cc2)O1 | 4.14% (inactive)
COc1ccc(C2COC(=O)C2=N)c(NC(=O)c2ccccc2)c1 (stereo not given) | -4.82% (inactive)
CC(Oc1ccc(-c2ccccc2)c(F)c1)c1ccn(S(=O)(=O)c2cccc3ccccc23)n1 (stereo not given) | 3.61% (inactive)
CC1(C)C=Cc2c(ccc3c2OC[C@@H](c2ccc(O)cc2O)C3)O1 | 1.92% (inactive)
C=CC(=O)Nc1ccc(Nc2ccnc(Nc3ccc(N4CCN(C)CC4)cc3)n2)cc1 | 103% (active)
COc1cccc(NC(=O)CN(C)C(=O)c2ccccc2CCc2ccccc2)c1 | 4.75% (inactive)
COc1ccccc1N1CCN(C(=O)C(=O)N/N=C/c2ccccc2F)CC1 | -1.85% (inactive)
Cc1ccccc1C(=O)NNC(=O)CN1C(=O)c2ccccc2C1=O | 6.43% (inactive)
CN(C(=O)COc1nnc(-c2cccs2)c(-c2cccs2)n1)c1ccccc1 | 4.69% (inactive)
O=C(NCCCO)/C(=C\C=C\c1ccccc1)NC(=O)c1ccccc1Cl | -3.06% (inactive)
CC(C)(C)c1ccc(C(=O)N2CCC(C(=O)N3CCCCC3)CC2)cc1 | -2.5% (inactive)
O=C(COC(=O)c1cc(=O)[nH]c2ccccc12)Nc1nc(-c2cccc(Br)c2)cs1 | 3.39% (inactive)
COc1ccc(N2CCN(C(=O)CNS(=O)(=O)c3ccc(C)c(C)c3)CC2)cc1 | -4.8% (inactive)
CCc1nc2c(=O)[nH]cnc2o1 | -0.47% (inactive)
O=C(Cc1ccccc1)Nc1c(C(=O)N2CCCCCC2)cnn1-c1ccccc1 | -1.5% (inactive)
C=CCc1ccc(OCCOc2cccc(/C=N/n3cnnc3)c2)c(OC)c1 | 0.99% (inactive)

Structure (SMILES) | inhibition
O=C(CCN1C(=O)c2ccncc2C1=O)Nc1ccc2c(c1)OCCO2 | 5.06% (inactive)
Cc1ccc(-c2nnc(C)c(N3CC(C)OC(C)C3)n2)cc1 (stereo not given) | 4.31% (inactive)
C[C@H](CO)N1C[C@H](C)[C@@H](CN(C)C(=O)c2cnccn2)Oc2ncc(Br)cc2C1=O | -0.87% (inactive)
C=CCn1c(=S)[nH]c2scc(-c3ccco3)c2c1=O | 35.8% (active)
CCCC(=O)n1nc(NCc2ccc(OC)cc2)nc1NCc1ccc(OC)cc1 | 0.03% (inactive)
O=C(Cc1coc2ccc3ccccc3c12)NCc1cccs1 | -8.34% (inactive)
COc1ccc(C2OCC3(CO2)SC(=O)NC3=O)cc1OC (stereo not given) | -7.79% (inactive)
O=C1NC2(CCCCC2)N=C1c1ccccc1 | -2.27% (inactive)
COCCCn1c(C(=O)NC2CCCCC2)cc2c(=O)n3cccc(C)c3nc21 | -3.61% (inactive)
CCCCCN(C(=O)CCC(=O)OCC(=O)NCc1ccc(OC)cc1)c1c(N)n(CCCC)c(=O)[nH]c1=O | 4.14% (inactive)
COc1cccc(CN(C)CC(=O)Nc2sc3c(c2C#N)CCC3)c1 | 4.05% (inactive)
O=C(CC[C@H]1O[C@@H](n2ccc(=O)[nH]c2=O)[C@H](O)[C@@H]1O)N[C@H](Cc1ccccc1)C(=O)NCc1ccco1 | -1.91% (inactive)
COc1ccc(CCN(Cc2cc3cccc(C)c3[nH]c2=O)C(=O)N2CCCC2)cc1OC | 2.45% (inactive)
Cc1ccc(NC(=O)COc2ccc(-n3ccnc3)cc2)cc1Cl | 0% (inactive)
Cc1sc2ncnc(SCC(=O)NC3CCS(=O)(=O)C3)c2c1C (stereo not given) | -1.73% (inactive)
COc1ccc(NC2=CC(=S)NC(C)(C)C2)cc1 | 42.9% (active)
COC(=O)c1ccc(CN2CCN(CCCc3ccccc3)C(CCO)C2)cc1 (stereo not given) | -2.91% (inactive)
CSCc1ccc(C(=O)Nc2cc(C)cc(C)c2)cc1 | -3.14% (inactive)
COC(=O)N/N=C/c1c[n+]([O-])c2ccccc2[n+]1[O-] | -7.07% (inactive)
